How the values were obtained:
Histone deacetylase 8 [1] = biological target: T1, Histone deacetylase 8 (Schistosoma mansoni, UniProt A5H660); experiment: Inhibition of Schistosoma mansoni HDAC8 using Fluor de Lys as substrate incubated for 90 mins by fluorescence method
T1 sequence (A5H660 whole entry): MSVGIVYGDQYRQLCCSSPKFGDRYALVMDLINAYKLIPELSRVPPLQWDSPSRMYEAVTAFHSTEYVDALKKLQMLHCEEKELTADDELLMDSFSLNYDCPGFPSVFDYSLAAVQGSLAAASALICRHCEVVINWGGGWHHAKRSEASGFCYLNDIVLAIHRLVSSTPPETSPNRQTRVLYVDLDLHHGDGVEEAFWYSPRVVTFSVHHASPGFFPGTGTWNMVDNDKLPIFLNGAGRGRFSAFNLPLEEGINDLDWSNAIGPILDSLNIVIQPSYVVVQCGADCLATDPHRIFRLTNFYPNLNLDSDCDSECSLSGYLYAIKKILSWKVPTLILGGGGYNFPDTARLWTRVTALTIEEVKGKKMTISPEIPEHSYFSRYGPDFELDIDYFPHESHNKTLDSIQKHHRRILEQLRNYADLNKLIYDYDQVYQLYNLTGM
Summary of the method: (§1)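 Recombinant smHDAC8 or hHDAC8 (Romier lab) run to Fluor de Lys HDAC8 kit protocol. Substrate H2N-Arg-His-Lys(Ac)-Lys(Ac)-AMC at 50 μM with increasing inhibitor concentrations, 90 min at 37°C. Stop solution holding inhibitor plus trypsin, then 20 min at 37°C to release AMC. Fluorescence read at Ex 355/Em 460 nm.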

Schistosoma mansoni [2] = experiment: Antischistosomal activity against Schistosoma mansoni schistosomula at 10 uM incubated for 48 hrs by Alamar Blue assay; format: functional
Summary of the method: (§2)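 S. mansoni newly transformed schistosomula from mechanically transformed cercariae, 100 NTS/well in Medium 199 with 10% FCS, penicillin, streptomycin and rifampicin. Pre-cultured 3 h at 37°C, 5% CO2. Compounds from 20 mM DMSO stocks, final 10 or 20 μM. Alamar Blue added after 48 h exposure, then 24 h more. Resorufin read at Ex 530/Em 590 nm. Live and ethanol-killed larvae as controls; triplicate wells, two biological replicates.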

HEK293 = experiment: Cytotoxicity against human HEK293 assessed as reduction in cell viability at 50 uM measured for 24 hrs by Alamar Blue assay; format: cell-based; settings: hek293, 24 h
Summary of the method: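 HEK293 cells in DMEM with 10% FCS and 5 mM glutamine at 37°C, 5% CO2, seeded at 1.5×10^3 cells/well. Compounds added at 50 μM. AlamarBlue added after 24 h and incubated a further 21 h. Resorufin fluorescence read at Ex 530/Em 590 nm. Triplicates; daunorubicin positive control.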

Schistosoma mansoni [3] = experiment: Antischistosomal activity against Schistosoma mansoni schistosomula at 20 uM incubated for 48 hrs by Alamar Blue assay; format: functional; summary of the method: as §2
[4] = biological target: T2, Histone deacetylase 8 (Homo sapiens) (UniProt Q9BY41); experiment: Inhibition of human recombinant HDAC8 at 1 uM using H2N-Arg-His-Lys(Ac)-Lys(Ac)-AMC as substrate after 90 mins by fluorescence based micro plate assay; summary of the method: as §1
T2 sequence (whole entry): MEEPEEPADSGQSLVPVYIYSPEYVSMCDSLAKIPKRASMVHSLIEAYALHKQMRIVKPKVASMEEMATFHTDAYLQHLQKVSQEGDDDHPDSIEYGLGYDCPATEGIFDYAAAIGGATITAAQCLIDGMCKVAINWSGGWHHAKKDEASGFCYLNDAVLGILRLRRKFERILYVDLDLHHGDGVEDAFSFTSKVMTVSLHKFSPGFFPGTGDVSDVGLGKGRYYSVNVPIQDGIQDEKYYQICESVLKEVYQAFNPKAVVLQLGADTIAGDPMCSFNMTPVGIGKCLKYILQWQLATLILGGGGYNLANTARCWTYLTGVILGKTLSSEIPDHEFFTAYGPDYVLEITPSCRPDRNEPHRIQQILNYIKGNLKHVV

Histone deacetylase 8 [5] = biological target: T3, Histone deacetylase 8 (Homo sapiens, UniProt Q9BY41); experiment: Inhibition of human recombinant HDAC8 using H2N-Arg-His-Lys(Ac)-Lys(Ac)-AMC as substrate after 90 mins by fluorescence based micro plate assay
T3 sequence (Q9BY41 whole entry): T2 sequence (whole entry)

Histone deacetylase 1 = Histone deacetylase 1 (Homo sapiens, UniProt Q13547); experiment: Inhibition of recombinant human HDAC1 using ZMAL as substrate incubated for 90 mins by fluorescence based micro plate assay
Chain of Histone deacetylase 1 (Q13547 whole entry): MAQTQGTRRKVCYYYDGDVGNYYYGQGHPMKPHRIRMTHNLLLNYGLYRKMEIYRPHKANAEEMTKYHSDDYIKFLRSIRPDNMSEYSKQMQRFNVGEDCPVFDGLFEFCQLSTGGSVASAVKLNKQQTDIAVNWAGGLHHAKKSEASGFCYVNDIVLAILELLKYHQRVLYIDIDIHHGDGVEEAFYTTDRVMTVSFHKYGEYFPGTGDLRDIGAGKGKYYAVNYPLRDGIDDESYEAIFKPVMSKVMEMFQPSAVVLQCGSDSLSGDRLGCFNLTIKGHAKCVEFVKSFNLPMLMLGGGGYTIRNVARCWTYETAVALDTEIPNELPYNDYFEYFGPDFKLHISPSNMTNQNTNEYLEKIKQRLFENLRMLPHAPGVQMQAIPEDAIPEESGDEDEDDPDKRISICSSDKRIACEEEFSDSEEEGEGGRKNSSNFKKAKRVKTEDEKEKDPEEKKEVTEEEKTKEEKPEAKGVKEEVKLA

[6] = biological target: T4, Protein deacetylase HDAC6 (Homo sapiens, UniProt Q9UBN7); experiment: Inhibition of recombinant human HDAC6 using ZMAL as substrate incubated for 90 mins by fluorescence based micro plate assay
T4 sequence (Q9UBN7 whole entry): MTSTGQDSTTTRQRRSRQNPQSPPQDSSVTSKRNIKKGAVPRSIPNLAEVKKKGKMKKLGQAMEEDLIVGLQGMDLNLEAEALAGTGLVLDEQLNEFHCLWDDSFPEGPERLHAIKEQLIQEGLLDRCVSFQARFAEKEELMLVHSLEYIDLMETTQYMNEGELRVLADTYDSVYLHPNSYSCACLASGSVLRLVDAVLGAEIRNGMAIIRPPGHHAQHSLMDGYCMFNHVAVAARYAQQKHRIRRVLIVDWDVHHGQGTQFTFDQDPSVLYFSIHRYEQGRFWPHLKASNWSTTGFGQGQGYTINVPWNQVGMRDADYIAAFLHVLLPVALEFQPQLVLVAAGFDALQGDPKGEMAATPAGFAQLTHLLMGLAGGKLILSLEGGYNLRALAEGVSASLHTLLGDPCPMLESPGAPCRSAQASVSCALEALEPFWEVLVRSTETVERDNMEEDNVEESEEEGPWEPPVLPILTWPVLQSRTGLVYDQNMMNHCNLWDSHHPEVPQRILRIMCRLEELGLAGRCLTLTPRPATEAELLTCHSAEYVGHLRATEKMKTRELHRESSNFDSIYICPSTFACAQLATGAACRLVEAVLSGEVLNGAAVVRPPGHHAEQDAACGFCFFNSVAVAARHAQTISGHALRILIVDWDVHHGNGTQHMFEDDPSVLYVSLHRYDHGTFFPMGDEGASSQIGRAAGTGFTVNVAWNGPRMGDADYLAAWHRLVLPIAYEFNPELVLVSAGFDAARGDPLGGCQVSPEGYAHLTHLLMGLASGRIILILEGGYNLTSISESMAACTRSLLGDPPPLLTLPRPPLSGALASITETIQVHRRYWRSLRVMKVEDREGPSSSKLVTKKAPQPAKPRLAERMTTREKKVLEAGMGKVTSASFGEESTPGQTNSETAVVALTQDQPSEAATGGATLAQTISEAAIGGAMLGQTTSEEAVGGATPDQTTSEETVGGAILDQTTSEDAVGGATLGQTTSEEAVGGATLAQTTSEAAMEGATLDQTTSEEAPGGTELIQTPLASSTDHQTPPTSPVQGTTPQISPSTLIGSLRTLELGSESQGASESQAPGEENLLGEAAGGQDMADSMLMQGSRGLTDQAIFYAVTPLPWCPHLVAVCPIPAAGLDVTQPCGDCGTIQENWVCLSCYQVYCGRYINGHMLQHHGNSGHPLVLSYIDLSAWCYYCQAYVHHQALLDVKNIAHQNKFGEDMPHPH

Structure (SMILES)	IC50 (Histone deacetylase 8 [1])	Activity (Schistosoma mansoni [2])	Activity (HEK293)	Activity (Schistosoma mansoni [3])	inhibition [4]	IC50 (Histone deacetylase 8 [5])	IC50 (Histone deacetylase 1)	IC50 [6]
COc1ccc(C(=O)NO)cc1NC(=O)c1ccc(OC(C)C)cc1	730 nM	72.6%	93.1%	56.2%	–	–	–	–
COc1ccc(C(=O)NO)cc1NC(=O)c1cccc(OCc2ccccc2)c1	610 nM	61%	95.4%	56.2%	59%	–	–	–
COc1ccc(C(=O)NO)cc1C(=O)Nc1ccc2sccc2c1	220 nM	82.1%	95.6%	77.1%	–	100 nM	–	–
CCOc1ccc(C(C)=O)cc1NC(=O)c1cc(C(=O)NO)ccc1Cl	140 nM	57%	60.6%	33.1%	–	220 nM	18100 nM	110 nM
COc1ccc(C(=O)NO)cc1NC(=O)c1cccc2c1/C(=N/O)c1ccccc1-2	320 nM	98.5%	76.6%	96%	–	150 nM	–	–
COc1ccc(C(=O)NO)cc1NC(=O)c1nc2ccccc2[nH]1	580 nM	69.5%	83.5%	47.1%	29%	–	–	–
COc1ccc(C(=O)NO)cc1NC(=O)c1ccc2[nH]c3c(c2c1)CN(C)CC3.Cl	200 nM	98%	71.1%	100%	–	290 nM	–	–
COc1ccc(C(C)=O)cc1NC(=O)c1cc(C(=O)NO)ccc1C	180 nM	75.2%	94.8%	69.5%	–	90 nM	–	–
COc1ccc(C(=O)NO)cc1NCc1cccc2c1oc1ccccc12	450 nM	–	–	–	–	860 nM	–	–
COc1ccc(C(=O)Nc2cc(C(=O)NO)ccc2OC)c(OC)c1	2080 nM	65.3%	88.4%	66.5%	63%	–	–	–
CCOc1ccc(C(C)=O)cc1NC(=O)c1cccc(C(=O)NO)c1	160 nM	81%	81.2%	67.3%	–	590 nM	7700 nM	120 nM
O=C(NO)c1ccc(Cl)c(NC(=O)c2ccc(-c3ccccc3)cc2)c1	400 nM	62.3%	81.7%	55.1%	–	450 nM	10900 nM	160 nM
COc1ccc(C(=O)NO)cc1C(=O)Nc1ccc(Cl)cc1	310 nM	77.3%	27.5%	59.2%	–	–	–	–
COc1ccc(C(=O)NO)cc1C(=O)Nc1ccc(Cl)cc1Cl	180 nM	88.2%	58.3%	83.4%	31%	–	–	–
COc1ccc(C(=O)NO)cc1NC(=O)c1ccc(-c2ccc(F)cc2)cc1Cl	320 nM	74.6%	83.5%	60.5%	48%	–	–	–
Cc1ccc(C(=O)NO)cc1NC(=O)c1cccc(OCc2ccccc2)c1	450 nM	67.3%	81.4%	46.5%	60%	–	–	–
O=C(NO)c1ccc(Cl)c(NC(=O)c2ccc(-c3ccc(F)cc3)cc2Cl)c1	280 nM	63.4%	82.2%	56.6%	25%	–	–	–
CSc1ccc(C(=O)NO)cc1NC(=O)c1ccc(-c2ccccc2)cc1	100 nM	57.4%	82.3%	64.9%	–	220 nM	3880 nM	1500 nM
O=C(C1CCCCC1)N1CC(=O)N2CCc3ccccc3C2C1 (stereo not drawn) [PRAZIQUANTEL]	–	92.1%	99.3%	88.9%	–	–	–	–
CCOc1ccc(C(C)=O)cc1NC(=O)c1cc(C(=O)NO)ccc1OC	330 nM	64.3%	59.9%	56.7%	61%	–	–	–
CCCOc1ccc(C(=O)Nc2cc(C(=O)NO)ccc2OC)cc1	730 nM	70.7%	93.2%	51.6%	66%	–	–	–
COc1ccc(C(C)=O)cc1NC(=O)c1cc(C(=O)NO)ccc1Cl	290 nM	62.6%	89.1%	32.3%	–	90 nM	–	–
COc1ccc(C(=O)NO)cc1NC(=O)c1ccc(-c2ccccc2)cc1	290 nM	64.8%	12.3%	33.4%	–	130 nM	–	390 nM
COc1ccc(C(=O)NO)cc1NC(=O)c1cccc2cccnc12	330 nM	62%	77%	40%	–	180 nM	–	–
Cc1ccc(C(=O)NO)cc1NC(=O)c1cccc(OCc2c(Cl)cccc2Cl)c1	520 nM	38.4%	66.6%	22.3%	34%	–	–	–
Cc1ccc(C(=O)NO)cc1C(=O)Nc1ccc(Cl)cc1	330 nM	69.1%	67.6%	50.2%	–	–	3370 nM	600 nM
CCOc1ccc(C(C)=O)cc1NC(=O)c1cc(C(=O)NO)ccc1C	210 nM	42.1%	87.7%	37%	–	70 nM	–	–
